{
  "source": "paper PMC6774347",
  "about": "(European Journal of Organic Chemistry, 2019)",
  "key": {"CEM leukemia cell line": {"tested_on": "CEM leukemia cell line", "test": "Differential nuclear staining", "type": "cell-based, human", "settings": "48 h; for CEM cell death (in words): at the prepared / highest soluble concentrations; for Concentration inducing significant death in CEM cells: tested 100 µM to 0.5 µM", "outline": "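Live-cell imaging differential nuclear staining with Hoechst 33342 (all nuclei) and propidium iodide (dead cells). DMSO stocks at highest soluble concentration were serially diluted and added to cells in complete medium (final 1 % v/v DMSO), 100 µM down to 0.5 µM. Read at 48 h in quadruplicate. Controls were untreated, 1 % DMSO and 1.62 mM H2O2. CC50 (50 % membrane-integrity loss versus untreated) was linearly interpolated between the two concentrations nearest 50 %.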"}, "[1]": {"test": "Compound solubility in DMSO stock and in the biological assays", "type": "physicochemical", "settings": "for Solubility (in words): stock solutions at highest soluble concentration in DMSO; for Compound crystallization in treated cells: CEM cells in complete media, 1 % v/v DMSO"}, "TK+ VZV": {"tested_on": "TK+ VZV", "test": "Antiviral assay, plaque formation in HEL cells", "type": "cell-based, varicella-zoster virus (VZV)", "settings": "Human alphaherpesvirus 3, HEL"}, "TK– VZV": {"tested_on": "TK– VZV", "test": "Antiviral assay, plaque formation in HEL cells", "type": "cell-based, varicella-zoster virus (VZV)", "settings": "Human alphaherpesvirus 3, HEL"}, "CEM cells": {"tested_on": "CEM cells", "test": "Annexin V-FITC / propidium iodide apoptosis assay", "type": "cell-based, human", "settings": "24 h, annexin-FITC and PI staining"}, "[2]": {"tested_on": "MDA-MB-231 (MB-231) triple-negative breast cancer cell line", "test": "Differential nuclear staining", "type": "cell-based", "settings": "Homo sapiens, MDA-MB-231, 72 h", "outline": "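MDA-MB-231 cells were stained with Hoechst 33342 and propidium iodide and imaged live. Serial dilutions from 100 µM (to 0.5 µM) in DMSO were added directly to cell-containing wells (final 1 % v/v DMSO). Read at 72 h in quadruplicate. Controls were untreated, 1 % DMSO and 1.62 mM H2O2. CC50 was linearly interpolated between the two concentrations flanking 50 % death relative to untreated cells.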"}},
  "data": [
    {"molecule": "COc1cc(-c2cn(-c3cc(=O)oc4ccc(Br)cc34)nn2)cc(OC)c1OC", "note": "[Compound 16, 6‐Bromo‐4‐(4‐(3,4,5‐trimethoxyphenyl)‐1H‐1,2,3‐triazol‐1‐yl)‐2H‐chromen‐2‐one]", "values": [
      {"measurement": "CEM cell death (in words)", "setting": "CEM leukemia cell line", "value": "did not induce significant CEM cell death"},
      {"measurement": "Solubility (in words)", "setting": "[1]", "value": "relatively soluble"}
    ]},
    {"molecule": "COc1cc(-c2cn(-c3cc(=O)oc4cc(C)ccc34)nn2)cc(OC)c1OC", "note": "[Compound 18, 7‐Methyl‐4‐(4‐(3,4,5‐trimethoxyphenyl)‐1H‐1,2,3‐triazol‐1‐yl)‐2H‐chromen‐2‐one]", "values": [
      {"measurement": "CEM cell death (in words)", "setting": "CEM leukemia cell line", "value": "did not induce quantifiable CEM cell death"},
      {"measurement": "Compound crystallization in treated cells", "setting": "[1]", "value": "significant compound crystallization"}
    ]},
    {"molecule": "COc1cc(-c2cn(-c3cc(=O)oc4ccc(Cl)cc34)nn2)cc(OC)c1OC", "note": "[Compound 15, 6‐Chloro‐4‐(4‐(3,4,5‐trimethoxyphenyl)‐1H‐1,2,3‐triazol‐1‐yl)‐2H‐chromen‐2‐one]", "values": [
      {"measurement": "CEM cell death (in words)", "setting": "CEM leukemia cell line", "value": "demonstrated cytotoxicity at its highest soluble concentration"},
      {"measurement": "Solubility (in words)", "setting": "[1]", "value": "one of the least soluble compounds in the series"}
    ]},
    {"molecule": "COc1cccc(-c2cn(-c3cc(=O)oc4ccc(Br)cc34)nn2)c1", "note": "[Compound 24, 6‐Bromo‐4‐(4‐(3‐methoxyphenyl)‐1H‐1,2,3‐triazol‐1‐yl)‐2H‐chromen‐2‐one]", "values": [
      {"measurement": "Concentration inducing significant death in CEM cells", "setting": "CEM leukemia cell line", "value": "approximately 10 µM"}
    ]},
    {"molecule": "COc1cc(-c2cn(-c3cc(=O)oc4ccccc34)nn2)cc(OC)c1OC", "note": "[Compound 13, 4‐(4‐(3,4,5‐Trimethoxyphenyl)‐1H‐1,2,3‐triazol‐1‐yl)‐2H‐chromen‐2‐one]", "values": [
      {"measurement": "CEM cell death (in words)", "setting": "CEM leukemia cell line", "value": "did not induce quantifiable CEM cell death"},
      {"measurement": "Compound crystallization in treated cells", "setting": "[1]", "value": "significant compound crystallization"}
    ]},
    {"molecule": "COc1cc(-c2cn(-c3cc(=O)oc4ccc(C)cc34)nn2)cc(OC)c1OC", "note": "[Compound 14, 6‐Methyl‐4‐(4‐(3,4,5‐trimethoxyphenyl)‐1H‐1,2,3‐triazol‐1‐yl)‐2H‐chromen‐2‐one]", "values": [
      {"measurement": "CEM cell death (in words)", "setting": "CEM leukemia cell line", "value": "did not induce significant CEM cell death"}
    ]},
    {"molecule": "COc1ccc2c(-n3cc(-c4cc(OC)c(OC)c(OC)c4)nn3)cc(=O)oc2c1", "note": "[Compound 19, 7‐Methoxy‐4‐(4‐(3,4,5‐trimethoxyphenyl)‐1H‐1,2,3‐triazol‐1‐yl)‐2H‐chromen‐2‐one]", "values": [
      {"measurement": "CEM cell death (in words)", "setting": "CEM leukemia cell line", "value": "did not induce quantifiable CEM cell death"},
      {"measurement": "Compound crystallization in treated cells", "setting": "[1]", "value": "significant compound crystallization"}
    ]},
    {"molecule": "COc1ccc(-c2cn(-c3cc(=O)oc4ccc(Br)cc34)nn2)cc1", "note": "[Compound 23, 6‐Bromo‐4‐(4‐(4‐methoxyphenyl)‐1H‐1,2,3‐triazol‐1‐yl)‐2H‐chromen‐2‐one]", "values": [
      {"measurement": "Concentration inducing significant death in CEM cells", "setting": "CEM leukemia cell line", "value": "approximately 10 µM"}
    ]},
    {"molecule": "COc1cc(-c2cn(-c3cc(=O)oc4c(Cl)cc(Cl)cc34)nn2)cc(OC)c1OC", "note": "[Compound 17, 6,8‐Dichloro‐4‐(4‐(3,4,5‐trimethoxyphenyl)‐1H‐1,2,3‐triazol‐1‐yl)‐2H‐chromen‐2‐one]", "values": [
      {"measurement": "CEM cell death (in words)", "setting": "CEM leukemia cell line", "value": "did not induce significant CEM cell death"},
      {"measurement": "EC50", "setting": "TK+ VZV", "value": 66.9, "unit": "µM"}
    ]},
    {"molecule": "COc1cc(OC)cc(-c2cn(-c3cc(=O)oc4ccc(Br)cc34)nn2)c1", "note": "[Compound 22, 6‐Bromo‐4‐(4‐(3,5‐dimethoxyphenyl)‐1H‐1,2,3‐triazol‐1‐yl)‐2H‐chromen‐2‐one]", "values": [
      {"measurement": "Concentration inducing significant death in CEM cells", "setting": "CEM leukemia cell line", "value": "approximately 10 µM"},
      {"measurement": "EC50", "setting": "TK+ VZV", "value": 58.5, "unit": "µM"}
    ]},
    {"molecule": "COc1cc(-c2cn(-c3ccccc3)nn2)cc(OC)c1OC", "note": "[Compound 20, 1‐Phenyl‐4‐(3,4,5‐trimethoxyphenyl)‐1H‐1,2,3‐triazole]", "values": [
      {"measurement": "EC50", "setting": "TK– VZV", "value": 39.1, "unit": "µM"},
      {"measurement": "Solubility (in words)", "setting": "[1]", "value": "the most readily soluble of the compounds"},
      {"measurement": "Mode of cell death (apoptosis vs necrosis)", "setting": "CEM cells", "value": "preferentially induces cell death via apoptosis"},
      {"measurement": "EC50", "setting": "TK+ VZV", "value": 39.9, "unit": "µM"},
      {"measurement": "CC50", "setting": "[2]", "value": 55.4, "unit": "µM"}
    ]}
  ]
}
